{"source": "ChEMBL document CHEMBL1121744", "about": "“Synthesis and antihypertensive activity of a series of 8-substituted 1-oxa-3,8-diazaspiro[4.5]decan-2-ones” (J Med Chem, 1981)", "key": {"[1]": {"system": "Rattus norvegicus", "assay": "The antihypertensive activity as percentage fall in systolic blood pressure in spontaneously hypertensive rats after a period of 4 hr for a dose of 100 mg/kg po", "format": "functional, Artery", "method_in_brief": "(§1)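 Male Okamoto-Aoki SHR, trained, in groups of four matched for mean systolic pressure; one group per run received water vehicle. Oral dosing in water (0.1 mL per 10 g) on two consecutive mornings. After the day-2 dose, rats were restrained at 30.0 ± 1.0 °C. Systolic pressure was read by tail cuff (inflated to 300 mmHg, first pulse) at 1–4 h. % fall is versus the untreated control group, by 1-tail t test (p ≤ 0.05).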"}, "[2]": {"system": "Rattus norvegicus", "assay": "Antihypertensive activity as percentage fall in systolic blood pressure in spontaneously hypertensive rats after a period of 4 hr for a dose of 50 mg/kg", "format": "functional, organism-based", "parameters": "dose 50 mg/kg", "conditions": "Artery", "method_in_brief": "as §1"}, "[3]": {"system": "Rattus norvegicus", "assay": "The antihypertensive activity as percentage fall in systolic blood pressure in spontaneously hypertensive rats after a period of 2 hr for a dose of 100 mg/kg po", "format": "functional, Artery", "method_in_brief": "as §1"}, "[4]": {"system": "Rattus norvegicus", "assay": "Percentage fall in systolic blood pressure in spontaneously hypertensive rats after 3 h following 50 mg/kg p.o.", "format": "functional, Artery", "conditions": "route oral", "method_in_brief": "as §1"}, "[5]": {"system": "Rattus norvegicus", "assay": "The antihypertensive activity as percentage fall in systolic blood pressure in spontaneously hypertensive rats after a period of 1 hr for a dose of 100 mg/kg po", "format": "functional, Artery", "method_in_brief": "as §1"}, "[6]": {"assay": "Distribution coefficient between 1-Octanol and phosphate buffer at pH7.4", "format": "physicochemical", "conditions": "1-octanol/phosphate buffer, pH 7.4"}, "[7]": {"system": "Rattus norvegicus", "assay": "Percentage fall in systolic blood pressure in spontaneously hypertensive rats after 2 hr following 50 mg/kg p.o.", "format": "functional, Artery", "conditions": "route oral", "method_in_brief": "as §1"}, "[8]": {"system": "Rattus norvegicus", "assay": "Antihypertensive activity as percentage fall in systolic blood pressure in spontaneously hypertensive rats after a period of 1 hr for a dose of 50 mg/kg", "format": "functional, Artery", "method_in_brief": "as §1"}, "[9]": {"system": "Rattus norvegicus", "assay": "The antihypertensive activity as percentage fall in systolic blood pressure in spontaneously hypertensive rats after a period of 3 hr for a dose of 100 mg/kg po", "format": "functional, Artery", "method_in_brief": "as §1"}, "[10]": {"system": "Rattus norvegicus", "assay": "The antihypertensive activity as percentage fall in systolic blood pressure in spontaneously hypertensive rats after a period of 2 hr for a dose of 25 mg/kg po", "format": "functional, Artery", "method_in_brief": "as §1"}, "[11]": {"system": "Rattus norvegicus", "assay": "The antihypertensive activity as percentage fall in systolic blood pressure in spontaneously hypertensive rats after a period of 4 hr for a dose of 25 mg/kg po; NS=Not significant", "format": "functional, organism-based", "parameters": "dose 25 mg/kg", "conditions": "Artery", "method_in_brief": "as §1"}, "[12]": {"system": "Rattus norvegicus", "assay": "The antihypertensive activity as percentage fall in systolic blood pressure in spontaneously hypertensive rats after a period of 1 hr for a dose of 25 mg/kg po", "format": "functional, Artery", "method_in_brief": "as §1"}, "[13]": {"system": "Rattus norvegicus", "assay": "The antihypertensive activity as percentage fall in systolic blood pressure in spontaneously hypertensive rats after a period of 3 hr for a dose of 25 mg/kg po; NS=Not significant", "format": "functional, organism-based", "parameters": "dose 25 mg/kg", "conditions": "Artery", "method_in_brief": "as §1"}, "[14]": {"system": "Rattus norvegicus", "assay": "Antihypertensive activity as percentage fall in systolic blood pressure in spontaneously hypertensive rats after a period of 2 hr for a dose of 12.5 mg/kg po", "format": "functional, Artery", "method_in_brief": "as §1"}, "[15]": {"system": "Rattus norvegicus", "assay": "Antihypertensive activity as percentage fall in systolic blood pressure in spontaneously hypertensive rats after a period of 3 hr for a dose of 12.5 mg/kg po", "format": "functional, Artery", "method_in_brief": "as §1"}, "[16]": {"system": "Rattus norvegicus", "assay": "Antihypertensive activity as percentage fall in systolic blood pressure in spontaneously hypertensive rats after a period of 4 hr for a dose of 12.5 mg/kg po", "format": "functional, Artery", "method_in_brief": "as §1"}, "[17]": {"system": "Rattus norvegicus", "assay": "Antihypertensive activity as percentage fall in systolic blood pressure in spontaneously hypertensive rats after a period of 1 hr for a dose of 12.5 mg/kg po", "format": "functional, Artery", "method_in_brief": "as §1"}}, "note": "Several values for one entry are separate records, joined by “and”; a condition that tells them apart may be missing. Equal values may be shown once. Activity calls are given as the source filed them. The calls are words filed in the database; no cut-off is given here.", "data": [{"molecule": "O=C1NCC2(CCN(CC(O)C3COc4ccccc4O3)CC2)O1", "note": "(stereo not drawn)", "values": [{"measurement": "Decrease in blood pressure", "setting": "[1]", "result": 16, "unit": "%"}, {"measurement": "Decrease in blood pressure", "setting": "[2]", "result": "Not significant"}, {"measurement": "Decrease in blood pressure", "setting": "[3]", "result": 14, "unit": "%"}, {"measurement": "Decrease in blood pressure", "setting": "[4]", "result": 21, "unit": "%"}, {"measurement": "Decrease in blood pressure", "setting": "[5]", "result": 24, "unit": "%"}, {"measurement": "logD", "setting": "[6]", "result": 0.98}, {"measurement": "Decrease in blood pressure", "setting": "[7]", "result": 12, "unit": "%"}, {"measurement": "Decrease in blood pressure", "setting": "[8]", "result": 28, "unit": "%"}, {"measurement": "Decrease in blood pressure", "setting": "[9]", "result": 11, "unit": "%"}]}, {"molecule": "CCN1CC2(CCN(CC(O)C3COc4ccccc4O3)CC2)OC1=O", "note": "(stereo not drawn)", "values": [{"measurement": "Decrease in blood pressure", "setting": "[10]", "result": 9, "unit": "%"}, {"measurement": "Decrease in blood pressure", "setting": "[11]", "result": "inactive"}, {"measurement": "Decrease in blood pressure", "setting": "[4]", "result": 11, "unit": "%"}, {"measurement": "Decrease in blood pressure", "setting": "[12]", "result": 18, "unit": "%"}, {"measurement": "Decrease in blood pressure", "setting": "[7]; 50 mg/kg", "result": "18% and 15%"}, {"measurement": "Decrease in blood pressure", "setting": "[8]", "result": 32, "unit": "%"}, {"measurement": "Decrease in blood pressure", "setting": "[13]", "result": "inactive"}]}, {"molecule": "CCC1NC(=O)OC12CCN(CC1COc3ccccc3O1)CC2", "note": "(stereo not drawn)", "values": [{"measurement": "Decrease in blood pressure", "setting": "[14]", "result": 14, "unit": "%"}, {"measurement": "Decrease in blood pressure", "setting": "[15]", "result": -13, "unit": "%"}, {"measurement": "Decrease in blood pressure", "setting": "[4]", "result": 42, "unit": "%"}, {"measurement": "Decrease in blood pressure", "setting": "[16]", "result": -11, "unit": "%"}, {"measurement": "Decrease in blood pressure", "setting": "[17]", "result": 22, "unit": "%"}, {"measurement": "Decrease in blood pressure", "setting": "[7]; 50 mg/kg", "result": "54% and 42%"}, {"measurement": "Decrease in blood pressure", "setting": "[8]", "result": 51, "unit": "%"}]}]}
